The results in this text go back to ChEMBL document CHEMBL1154279, “Cytotoxic compounds from the stems of Cinnamomum tenuifolium” (J Nat Prod, 2009).

Where only a bound is given, the exact number is not on record here.

One assay relates to DU-145. In words: Cytotoxicity against human DU145 cells after 72 hrs by XTT assay. The note with it: DU-145, 24 h, in the assay text read “after 24 hrs” for “after 72 hrs”. Type of assay: functional, cell-based.
In a further assay the test system is LNCaP. The assay is described as follows: Cytotoxicity against human LNCAP cells after 72 hrs by XTT assay. Type of assay: functional, cell-based. Particulars: 24 h, in the assay text read “after 24 hrs” for “after 72 hrs”. The procedure, abridged:
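Prostate cancer cells in RPMI-1640 with 10% FBS, 37 °C, 5% CO2, grown to 70–80% confluence and treated at 0.1–100 µM for 24, 48 and 72 h. XTT labeling for 4 h at 37 °C, absorbance 450 nm (reference 650 nm) against control wells. IC50 derived from the mean of eight wells; taxol and cisplatin served as positive controls.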
On the technique in general: Tetrazolium assays rely on reduction of a dye to a coloured formazan, in cell work by metabolically active cells.

Take `C=C1C=C(C(CCCCCCCCCCCCCCCCCCC)OC)C(=O)O1` (centres undefined) [TENUIFOLIDE B]: the IC50 came out at 246 µM in the assay on DU-145 and 22.2 µM in the assay with LNCaP.
On to `COc1ccc2c(c1)CC=C(CO)c1cc3c(cc1-2)OCO3` [TENUIFOLIN], for which the IC50 is greater than 500 µM in the assay with DU-145 and 223 µM in the assay with LNCaP.

In general, IC50 refers to the concentration at which inhibition is half-maximal. Read a high IC50 as weaker potency in that assay.
